Screening results as filed in PubChem BioAssay.
NS3 helicase inh: inhibitors of HCV NS3 helicase, primary screen, biochemical, Cy5 molecular beacon fluorescence | inhibition, % at 10.9 µM | Hepatitis C virus NS3 helicase | NS3 helicase DNA unwinding | 290,000 compounds, 0.56% hits;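 active means inhibition above the mean of all tested compounds plus 3 SD, set per campaign, cut at about 35% in these data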;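 further: 0% = DMSO wells and 100% = thioflavine S control wells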
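Assay system: hepatitis C virus NS3 helicase domain fragment enzyme. Also added: annealed dual-labelled DNA beacon duplex, ATP-started. Timing: 1 h reaction at 25 °C, ATP-initiated. Technique: Cy5 fluorescence at 0 and 60 min, beacon hairpin quenching. Evaluation: % inhibition of unwinding. Replication: one well per compound.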
Lipid droplet: inhibitors of hepatocyte lipid droplet formation, primary screen, imaging, high-throughput imaging, BODIPY stain; AML12 mouse hepatocytes, oleate lipid droplets; 240,000 compounds, 0.4% hits; inhibition, % at 6.5 µM;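 active means lipid droplet intensity inhibited by at least 50%, with more than 500 cells counted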
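Material – mouse AML12 hepatocyte cell line, fixed after treatment · Compound dosing – one dose, 6.5 µM compound · Times – compound with oleate, overnight · Measured by – Image-based BODIPY and DAPI two-channel analysis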
HSF1 inh: HSF1 inhibitors in luciferase reporter cells, primary screen, cell-based, NIH3T3, luminescence. NIH3T3-HGL HSE-luciferase, MG132-induced, luminescence 8 h; stronger effect = lower value. 300,000 compounds, 0.77% hits. AID 2098, 2009. activity change, negative = inhibition, % at 7.5 µM (by protocol);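 active means more than half of replicate wells show activity change below -50%, luminescence cut by over half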;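 further: luciferase reports HSF-1 transcriptional activity via heat shock element; 0% = median of DMSO wells and -100% = zero luminescence signal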
HSF1 activator: HSF-1 activators, primary screen, NIH3T3-HGL cells, MG132 stress, luminescence, single point; NIH3T3-HGL HSF-1 luciferase reporter, 8 h; 100% = twice DMSO control signal; activation, % at 9 µM; 300,000 compounds, 1.7% hits; AID 504408, 2011;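 active means mean replicate activation of at least 50% with a set share of replicates each reaching 50%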;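 further: 0% = median of the neutral control wells and 100% = twice that signal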
HSP90 inh: HSP90 inhibitors, primary screen, cell lysate, luminescence. Rabbit reticulocyte lysate, luciferase refolding luminescence, 3 h. inhibition, % at 5.6 µM. 290,000 compounds, 0.91% hits. AID 1789, 2009;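 active means inhibition above the screen-wide mean plus 3 SD, computed separately per campaign, cut at about 16% in these data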;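 further: 0% = DMSO wells and 100% = 60 µM geldanamycin wells; inhibitors lower the luminescence because luciferase stays unfolded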
* hit, by the source's call; u = inconclusive; x = not tested or not shown. Most compounds without a hit are left out; they make up all but 3.8% or so of the library.

SMILES	NS3 helicase inh	Lipid droplet	HSF1 inh	HSF1 activator	HSP90 inh
COC(=O)CSc1nnc(-c2ccco2)o1	4	x	-1	6	3
CC(=O)Nc1ccc(/C=N/NC(=S)NC(C)C)cc1	2	-17	-1	1	-7
CC(=O)c1nn(-c2cccc(Br)c2)cc1C(=O)c1ccc(Cl)cc1	-2	2	43	84*	7
Cc1ccc2cccc(NC(=S)NC(=O)c3ccccc3)c2n1	-7	x	-4	5	2
O=C(CCS(=O)(=O)c1ccccc1)N(CCCN1CCOCC1)c1nc2c(F)cccc2s1	x	x	141	161*	x
CC1CN(C(=O)c2cc(S(=O)(=O)N(C)c3ccc(F)cc3)ccc2Cl)CC(C)O1 (stereo not drawn)	-6	2	-71*	-76	-1
COc1cccc(-c2noc(-c3cccs3)n2)c1	-10	22	23	54*	-5
COc1cc(/C=C(\C#N)C(=O)Nc2cccc3ncccc23)ccc1O	9	0	14	63*	-1
COc1cc(/C=N/NC(=S)NC2CC3C=CC2C3)cc(OC)c1OC (stereo not drawn)	-4	-18	123	164*	0
O=C1NC(=S)S/C1=C/c1ccc(OC(=O)c2ccco2)cc1	21	-13	19	55*	-4
COc1cc(OC)cc(C(=O)O/N=C(\N)c2ccccn2)c1	14	22	30	55*	2
CC(=O)c1cccc(NS(=O)(=O)c2ccc3c(c2)N(C(C)=O)CCO3)c1	4	0	13	20	6
CCc1ccc(NC(=O)c2cnn(-c3ccccc3)c2C)cc1	3	0	23	57*	3
c1coc(CN(Cc2cccs2)Cc2nnnn2C2CCCCC2)c1	-10	19	10	17	-3
Cc1ccccc1CSc1nnc(-c2ccco2)n1Cc1ccco1	-1	x	96	117*	2
CC(C)c1nc(SCC(=O)c2c[nH]c3ccccc23)n[nH]1	32	-4	-4	12	4
Cc1ccc(S(=O)(=O)NC(=NCc2ccccc2)c2ccc(F)cc2)cc1	2	-2	-77*	-82	2
Cc1nc2c(cc1C(=O)N/N=C/c1ccc(O)c(O)c1)c(=O)n(C)c(=O)n2C	4	6	-73*	-79	1
CC(C)(C)N1C(=O)Cc2c1nc(N)c1c(N)nc(N3CCCCC3CO)c(C#N)c21 (stereo not drawn)	-2	x	24	68*	2
CCCCNC(=O)[C@@H]1CC=C[C@@H]2CCN(C3CC3)C(=O)[C@@H]21	x	x	-6	0	x
C=CCn1c(SCc2cc([N+](=O)[O-])cc3c2OCOC3)nc2cc(C(=O)O)ccc2c1=O	-4	-13	29	63*	3
Cc1ccc(S(=O)(=O)N2CCCCC2C)cc1[N+](=O)[O-] (stereo not drawn)	6	-13	-10	1	16*
CCOc1ccccc1N1CCN(C(=O)c2ccccc2SCC(=O)N2CCCC2)CC1	0	-17	-2	3	0
CCOCCCNC(=O)CCCn1nc(C)n2c(cc3sccc32)c1=O	4	x	1	-9	-2
Cc1nnc(SCC(=O)Nc2ccccc2)c2ccccc12	4	14	33	52*	0
SMILES	NS3 helicase inh	Lipid droplet	HSF1 inh	HSF1 activator	HSP90 inh
CCOC(=O)c1c(N2C(=O)C=CC2=O)sc(C)c1C	30	-20	44	55*	-2
COc1cc(/C=C2/SC(=S)N(Cc3ccccc3)C2=O)cc(Cl)c1O	48*	-20	6	-6	-4
CC(=O)Nc1ccc(NC(=O)c2nc(S(=O)(=O)Cc3cccc(C)c3)ncc2Cl)cc1	-6	14	u	-40	2
C=CCOc1ccc(C(c2c(C)n(C)n(-c3ccccc3)c2=O)c2c(C)n(C)n(-c3ccccc3)c2=O)cc1	-3	x	-85*	-87	4
COc1ccc(NC(=O)n2ncc3c(C)cccc32)cc1OC	12	-3	30	53*	3
CCOc1ccc2nc(N(Cc3ccccc3)C(=O)CCNC(C)=O)sc2c1	-20	5	15	57*	-5
O=C(Nc1cccnc1)c1cc(-c2ccccc2)on1	-10	-6	9	9	5
S=C(N/N=C/c1ccccc1Cl)Nc1ccccc1	7	x	30	72*	-2
CC[n+]1c(/C=C/N(C)c2ccccc2)oc2ccc(Cl)cc21	18	1	-10	0	4
O=C(NCCN1CCOCC1)C1CCCN(S(=O)(=O)c2ccc(F)cc2)C1 (stereo not drawn)	4	-14	-4	5	-4
O=C(Nc1ccccc1F)c1cc(S(=O)(=O)N2CCOCC2)cs1	2	6	-5	14	-4
Cc1cccn2cc(CSc3nnc(Nc4ccc(C(C)C)cc4)s3)nc12	-10	-3	x	x	3
Cc1cccc(C(=O)Nc2ccc3c(c2)ncn3C)c1	-1	20	12	37	1
COc1ccc(S(=O)(=O)N(C)CC(=O)NCc2ccco2)cc1OC	3	-4	-5	-5	-3
O=C(Nc1cccs1)Nc1ccc(F)cc1F	9	-13	47	98*	-6
CCOC(=O)C(=Cc1c[nH]c2ccc(S(=O)(=O)N(C)C)cc12)C(=O)OCC	-7	-1	103	146*	8
CN(C)S(=O)(=O)c1cccc(NC(=O)c2ccc(COc3ccccc3)cc2)c1	-6	-19	6	7	3
O=C(Nc1ccc2c3c(cccc13)CC2)c1ccc(Br)o1	0	-13	43	75*	-1
COc1ccc(-c2csc(NC3OC(=O)c4c3ccc(OC)c4OC)n2)cc1OC (stereo not drawn)	-2	-14	43	60*	0
COc1cc(C(=O)NCc2nnc(SCC(=O)N3CCC(C)CC3)o2)cc(OC)c1OC	-3	-3	-1	4	1
O=C(Nc1cc2c(cc1Cl)OCCCO2)c1ccc(F)cc1	11	-2	19	40	2
CCn1c(SC)nnc1C1CCCN(CC(=O)Nc2ccccc2N2CCOCC2)C1 (stereo not drawn)	4	-4	15	67*	-3
O=C(C#Cc1ccccc1)c1ccco1	-3	4	-96*	-96	5
O=C(Cc1coc2ccc3ccccc3c12)N1CCc2ccccc21	-1	x	14	-1	1
COc1ccccc1C(=O)Nc1nc2cc3c(cc2s1)OCCO3	-4	14	-3	1	-2
COC(=O)c1c(NC(=O)c2ccn(C)n2)sc2c1CCC2	6	-2	6	16	-1
Cc1ccc(Nc2nc(N)c(C#N)c(CC#N)c2C#N)cc1	8	13	0	19	5
